Tests used:
[1] = tested on: A549; experiment: Cytotoxicity against human A549 cells incubated for 4 hrs in anoxic condition followed by oxic exposure for 48 hrs by sulforhodamine B assay; assay type: functional
Method in brief: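 Anoxic arm: A549 cells handled in an anaerobic chamber (≤10 ppm O2) with medium and plates preconditioned ≥48 h. 6000 cells/well, 2 h attachment. Serial dilutions from DMSO stocks, top final concentration 50 µg/mL, in duplicate. 4 h anaerobic drug exposure, then 48 h aerobic, then SRB readout.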

[2] = target: T1, Tubulin (Homo sapiens) (UniProt P68371+Q9H4B7+P0DPH7+P68366+Q13509+Q71U36+P04350+Q3ZCM7+P07437+P68363+Q9BQE3+Q6PEY2+Q13885+Q9BVA1+Q9BUF5); experiment: Inhibition of [3H]colchicine binding to tubulin (unknown origin) at 1 uM incubated for 10 mins by scintillation counting relative to control; assay type: protein-complex assay
Method in brief: (§1)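 Purified tubulin at 1.0 µM with 5.0 µM [3H]colchicine, in 1.0 M monosodium glutamate (pH 6.6), 0.5 mg/mL BSA, 0.1 M glucose-1-phosphate, 1.0 mM MgCl2, 1.0 mM GTP and 5% DMSO. Incubated 10 min at 37 °C, then filter-bound radioactivity counted. Percent inhibition taken against no-inhibitor controls, corrected for filter binding without tubulin.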

[3] = tested on: A549; experiment: Cytotoxicity against human A549 cells incubated for 52 hrs in oxic condition by sulforhodamine B assay; assay type: functional; conditions: A549, 52 h
Method in brief: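 Normoxic arm: A549 cells at 6000 cells/well, 2 h attachment. Serial dilutions from DMSO stocks, top final concentration 50 µg/mL, in duplicate. Drug exposure 4 h under 95% air/5% CO2, then 48 h aerobic culture. Cytotoxicity read by SRB.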

[4] = Inhibition of bovine brain tubulin polymerisation preincubated for 15 mins followed by GTP addition and measured for 20 mins by turbidimetry based spectrophotometric method; design: species or system Bos taurus
Method in brief: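 Bovine brain tubulin at 1.0 mg/mL (10 µM) in 0.8 M monosodium glutamate (pH 6.6) with 4% DMSO and compound. Preincubated 15 min at 30 °C, chilled, then 0.4 mM GTP added. Temperature jumped from 0 to 30 °C; turbidity at 350 nm followed for 20 min. IC50 is the concentration halving extent of assembly.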

[5] = target: T1, Tubulin (Homo sapiens); experiment: Inhibition of [3H]colchicine binding to tubulin (unknown origin) at 5 uM incubated for 10 mins by scintillation counting relative to control; assay type: protein-complex assay; method in brief: as §1
[6] = tested on: A549; experiment: Ratio of GI50 for human A549 cells in oxic condition to GI50 for anoxic condition; assay type: functional
Method in brief: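 A549 cells at 6000 cells/well. Drug exposure 4 h either anaerobic (≤10 ppm O2, preconditioned medium and plates) or under 95% air/5% CO2, then 48 h aerobic. SRB cytotoxicity read in duplicate, top final concentration 50 µg/mL. Ratio taken as oxic over anoxic value.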

[7] = Stability of the compound in pH 7.4 potassium phosphate buffer assessed as compound hydrolysis after 48 hrs; assay type: physicochemical; conditions: read-out: Drug degradation
[8] = target: T2, NADPH-cytochrome P450 oxidoreductase (Rattus norvegicus, UniProt P00388); experiment: Substrate activity at rat NADPH-cytochrome P450 oxidoreductase expressed in supersomes assessed as compound cleavage after 90 mins in anaerobic condition by HPLC analysis; conditions: read-out: Drug degradation
T2 sequence (P00388 whole entry): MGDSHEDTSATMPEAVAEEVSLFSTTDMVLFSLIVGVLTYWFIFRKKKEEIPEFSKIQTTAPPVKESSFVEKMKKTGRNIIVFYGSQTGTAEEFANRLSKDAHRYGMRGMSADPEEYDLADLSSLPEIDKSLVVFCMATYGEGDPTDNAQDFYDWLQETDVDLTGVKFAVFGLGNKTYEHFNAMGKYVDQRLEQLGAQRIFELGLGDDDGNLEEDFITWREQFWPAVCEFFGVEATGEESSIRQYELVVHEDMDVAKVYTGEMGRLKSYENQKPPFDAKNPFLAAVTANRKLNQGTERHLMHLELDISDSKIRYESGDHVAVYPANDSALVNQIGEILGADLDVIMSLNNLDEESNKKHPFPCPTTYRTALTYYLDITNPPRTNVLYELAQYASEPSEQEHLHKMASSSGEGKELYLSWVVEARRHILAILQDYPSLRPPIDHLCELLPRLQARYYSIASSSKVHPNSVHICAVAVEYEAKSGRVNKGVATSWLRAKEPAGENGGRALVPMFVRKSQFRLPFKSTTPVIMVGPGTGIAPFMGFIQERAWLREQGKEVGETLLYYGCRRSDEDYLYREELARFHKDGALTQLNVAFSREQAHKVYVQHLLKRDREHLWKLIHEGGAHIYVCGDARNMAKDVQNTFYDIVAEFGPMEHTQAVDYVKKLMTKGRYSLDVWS
Method in brief: (§2)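 Rat POR supersomes (0.006 U) with 0.8 mM NADPH, acting on compound diluted from 10 mM DMSO stock into 200 mM potassium phosphate pH 7.4 with 0.1% Triton X-100 and 400 µM protocatechuic acid. Made anaerobic by N2 evacuation/sparging plus 0.08 U protocatechuate dioxygenase. Incubated at 37 °C, quenched with acetonitrile, quantified by HPLC against standard curves; no-POR controls.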

[9] = tested on: 4T1; experiment: Induction in necrosis in tumor of BALB/C mouse implanted with mouse 4T1 cells harboring firefly luciferase reporter gene at 180 mg/kg, ip measured after 72 to 96 hrs by hematoxylin and eosin staining based assay (reference value: 46%); assay type: functional
[10] = target: T2, NADPH-cytochrome P450 oxidoreductase; experiment: Substrate activity at rat NADPH-cytochrome P450 oxidoreductase expressed in supersomes assessed as compound cleavage after 24 hrs in anaerobic condition by HPLC analysis; conditions: read-out: Activity; method in brief: as §2
[11] = Solubility of the compound in water; assay type: physicochemical; conditions: buffer
[12] = Solubility of the compound in buffered saline; assay type: physicochemical; conditions: buffer
[13] = Solubility of the compound in DMSO; assay type: physicochemical

## COc1ccc(/C=C\c2cc(OC)c(OC)c(OC)c2)c(OS(=O)(=O)c2ccc(C)cc2)c1O
[1]
  GI50: 190 nM
[2]
  inhibition: 50%
[3]
  GI50: 65 nM
[4]
  IC50: 840 nM
[5]
  inhibition: 84%

## Nc1n[n+]([O-])c2ccccc2[n+]1[O-] [TIRAPAZAMINE]
[1]
  GI50: 6800 nM
[3]
  GI50: 63000 nM
[6]
  RatioGI50: 9.2

## COc1cc(/C=C\c2ccc(OC)c(OCc3ccc([N+](=O)[O-])s3)c2OS(=O)(=O)c2ccc(C)cc2)cc(OC)c1OC
[1]
  GI50: 520 nM
[7]
  degraded at 48 h: 0.25%
[3]
  GI50: 440 nM
[4]
  IC50: > 20000 nM
[6]
  RatioGI50: 0.85

## O=[N+]([O-])c1nccn1CC(O)CNCCBr (stereo not drawn)
[1]
  GI50: 24000 nM
[3]
  GI50: > 89000 nM

## COc1cc(/C=C\c2ccc(OC)c(OC(C)c3ccc([N+](=O)[O-])s3)c2OS(=O)(=O)c2ccc(C)cc2)cc(OC)c1OC (stereo not drawn)
[1]
  GI50: 3300 nM
[7]
  degraded at 48 h: 0.84%
[8]
  metabolised at 1.5 h: 13.5%
[3]
  GI50: 4600 nM
[4]
  IC50: > 20000 nM
[6]
  RatioGI50: 1.4

## COc1cc(/C=C\c2ccc(OC)c(OCc3ccc([N+](=O)[O-])s3)c2OC(C)C)cc(OC)c1OC
[1]
  GI50: 300 nM
[7]
  degraded at 48 h: 1.59%
[8]
  metabolised at 1.5 h: 1.1%
[3]
  GI50: 1900 nM
[4]
  IC50: 12000 nM
[6]
  RatioGI50: 6.3

## COc1cc(/C=C\c2ccc(OC)c(OCc3ccc([N+](=O)[O-])s3)c2O)cc(OC)c1OC
[1]
  GI50: 690 nM
[7]
  degraded at 48 h: 0%
[8]
  metabolised at 1.5 h: 17.9%
[3]
  GI50: 320 nM
[4]
  IC50: 4300 nM
[6]
  RatioGI50: 0.46
[5]
  inhibition: 58%

## COc1cc(/C=C\c2ccc(OC)c(OC(C)c3ccc([N+](=O)[O-])s3)c2O)cc(OC)c1OC (stereo not drawn)
[1]
  GI50: 51 nM
[7]
  degraded at 48 h: 0%
[8]
  metabolised at 1.5 h: 25.5%
[3]
  GI50: 310 nM
[4]
  IC50: 6200 nM
[6]
  RatioGI50: 6.1
[5]
  inhibition: 72%

## COc1ccc(/C=C\c2cc(OC)c(OC)c(OC)c2)c(OC(C)c2ccc([N+](=O)[O-])s2)c1O (stereo not drawn)
[1]
  GI50: 260 nM
[2]
  inhibition: 34%
[7]
  degraded at 48 h: 0.5%
[8]
  metabolised at 1.5 h: 5.6%
[3]
  GI50: 180 nM
[4]
  IC50: 840 nM
[6]
  RatioGI50: 0.69
[5]
  inhibition: 90%

## COc1ccc(/C=C\c2cc(OC)c(OC)c(OC)c2)cc1OC(C)(C)c1ccc([N+](=O)[O-])s1
[9]
  Activity: 47 - 55%
[1]
  GI50: 53 nM
[10]
  metabolised at 24 h: 100%
[7]
  degraded at 48 h: 0.69%
[11]
  solubility: Insoluble
[8]
  metabolised at 1.5 h: 25.4%
[3]
  GI50: 2200 nM
[4]
  IC50: > 20000 nM
[12]
  solubility: Insoluble
[6]
  RatioGI50: 41.5
[5]
  inhibition: 33%
[13]
  solubility: Soluble

## COc1cc(/C=C\c2ccc(OC)c3c2OC(c2ccc([N+](=O)[O-])s2)O3)cc(OC)c1OC (stereo not drawn)
[1]
  GI50: 33 nM
[3]
  GI50: 46 nM
[4]
  IC50: 1700 nM
[6]
  RatioGI50: 1.4
[5]
  inhibition: 25%

## COc1ccc(/C=C\c2cc(OC)c(OC)c(OC)c2)cc1O [COMBRETASTATIN A4]
[1]
  GI50: 6.1 nM
[3]
  GI50: 4.7 nM

## COc1ccc(/C=C\c2cc(OC)c(OC)c(OC)c2)c(O)c1O [COMBRETASTATIN A-1]
[1]
  GI50: 820 nM
[3]
  GI50: 1200 nM
[5]
  inhibition: 99.6%

## COc1cc(/C=C\c2ccc(OC)c(OC(C)(C)c3ccc([N+](=O)[O-])s3)c2OC(C)C)cc(OC)c1OC
[1]
  GI50: 490 nM
[7]
  degraded at 48 h: 4.03%
[8]
  metabolised at 1.5 h: 7.6%
[3]
  GI50: 1500 nM
[4]
  IC50: 9500 nM
[6]
  RatioGI50: 3.1

## COc1ccc(/C=C\c2cc(OC)c(OC)c(OC)c2)c(OC(C)C)c1O
[1]
  GI50: 46 nM
[2]
  inhibition: 72%
[3]
  GI50: 63 nM
[4]
  IC50: 820 nM
[5]
  inhibition: 94%

## COc1cc(/C=C\c2ccc(OC)c3c2OC(C)(c2ccc([N+](=O)[O-])s2)O3)cc(OC)c1OC (stereo not drawn)
[1]
  GI50: 720 nM
[3]
  GI50: 550 nM
[4]
  IC50: > 20000 nM
[6]
  RatioGI50: 0.76

## COc1cc(/C=C\c2ccc(OC)c(OC(C)c3ccc([N+](=O)[O-])s3)c2OC(C)C)cc(OC)c1OC (stereo not drawn)
[1]
  GI50: 1200 nM
[7]
  degraded at 48 h: 0.69%
[8]
  metabolised at 1.5 h: 3.8%
[3]
  GI50: 2900 nM
[4]
  IC50: > 20000 nM
[6]
  RatioGI50: 2.4

## COc1ccc(/C=C\c2cc(OC)c(OC)c(OC)c2)c(OCc2ccc([N+](=O)[O-])s2)c1O
[1]
  GI50: 280 nM
[2]
  inhibition: 53%
[7]
  degraded at 48 h: 0%
[8]
  metabolised at 1.5 h: 14.2%
[3]
  GI50: 170 nM
[4]
  IC50: 1700 nM
[6]
  RatioGI50: 0.61
[5]
  inhibition: 92%

## COc1ccc(/C=C\c2cc(OC)c(OC)c(OC)c2)cc1OCc1ccc([N+](=O)[O-])s1
[1]
  GI50: 32 nM
[7]
  degraded at 48 h: 0.35%
[8]
  metabolised at 1.5 h: 2.7%
[3]
  GI50: 110 nM
[4]
  IC50: > 20000 nM
[6]
  RatioGI50: 3.4
[5]
  inhibition: 26%

## COc1ccc(/C=C\c2cc(OC)c(OC)c(OC)c2)cc1OC(C)c1ccc([N+](=O)[O-])s1 (stereo not drawn)
[1]
  GI50: 38 nM
[8]
  metabolised at 1.5 h: 4.1%
[3]
  GI50: 150 nM
[4]
  IC50: > 20000 nM
[6]
  RatioGI50: 4
[5]
  inhibition: 15%

Source: ChEMBL document CHEMBL4610093, “Bioreductively Activatable Prodrug Conjugates of Combretastatin A-1 and Combretastatin A-4 as Anticancer Agents Targeted toward Tumor-Associated Hypoxia” (J Nat Prod, 2020)
